Measurements reported in ChEMBL document CHEMBL1152689, “Synthesis, tautomerism, and antimicrobial, anti-HCV, anti-SSPE, antioxidant, and antitumor activities of arylazobenzosuberones” (Bioorg Med Chem, 2009).
Converted amounts (≈) assume the structure as drawn. The source made the active and inactive calls. The calls are words filed in the database; no cut-off is given here.

How the values were obtained:
MC-38 = assay: Antitumor activity against mouse Colon 38 cells implanted in iv dosed C57BL/6 mouse administered as single dose; assay type: functional, organism-based
Outline: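 Female C57BL/6 mice, 6 weeks old, given about 30 mg Colon 38 tumor tissue s.c. in the flank. Randomized into groups of n = 5 when tumors reached about 300 mm3 (day 1). Compound in 5% glucose given as a single iv tail-vein dose on day 1; controls received 5% glucose. Tumor volume = (length × width²)/2 and body weight tracked.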

Aspergillus fumigatus [1] = assay: Antimicrobial activity against Aspergillus fumigatus at 2.5 ug/mL by agar diffusion method; assay type: functional; settings: read-out: IZ
[2] = Antioxidant activity assessed as inhibition of peroxynitrite-mediated 3-nitrotyrosine formation by HPLC; assay type: functional
Outline: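 Tyrosine and peroxynitrite, each 100 µM, reacted with compound at 0–300 µM in 100 mM phosphate buffer pH 7.4 at 37 °C for 15 min. Peroxynitrite made from acidified H2O2 plus KNO2, quenched with NaOH, and kept on ice no longer than 30 min before use.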

[3] = test system: Syncephalastrum racemosum; assay: Antimicrobial activity against Syncephalastrum racemosum at 1.25 ug/mL by agar diffusion method; assay type: functional; settings: read-out: IZ
Measles morbillivirus = assay: Antiviral activity against Measles virus infected in intracranially dosed hamster assessed as inhibition of subacute sclerosing panencephalitis; assay type: functional
Outline: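 Hamsters under ether anesthesia injected intracranially, into the subarachnoid space at 2 mm depth, at 5, 10 and 20 mg/kg/day for 10 days. Four animals per group sacrificed on days 1–20. Brains homogenized in PBS and centrifuged, supernatant deproteinized with ethanol, then MIC in brain tissue determined by HPLC and bioassay.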

Bacillus subtilis [4] = assay: Antimicrobial activity against Bacillus subtilis at 2.5 ug/mL by agar diffusion method; assay type: functional; settings: read-out: IZ
Escherichia coli [5] = assay: Antimicrobial activity against Escherichia coli at 5 ug/mL by agar diffusion method; assay type: functional; settings: read-out: IZ
Bacillus subtilis [6] = assay: Antimicrobial activity against Bacillus subtilis at 1.25 ug/mL by agar diffusion method; assay type: functional; settings: read-out: IZ
Candida albicans [7] = assay: Antimicrobial activity against Candida albicans at 2.5 ug/mL by agar diffusion method; assay type: functional; settings: read-out: IZ
Hepatitis C virus = assay: Antiviral activity against HCV by cell based replicon assay; assay type: functional, Hepacivirus hominis
Outline: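 HCV replicon cells plated at 1×10^4 per well. Next day incubated at 37 °C with serially diluted compound in DMEM with 2% FBS and 0.5% DMSO. HCV RNA copy number measured by quantitative RT-PCR on total cellular RNA. Each point is the average of five replicates. Cytotoxicity measured by MTS in parallel.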

Penicillium italicum [8] = assay: Antimicrobial activity against Penicillium italicum at 1.25 ug/mL by agar diffusion method; assay type: functional; settings: read-out: IZ
Candida albicans [9] = assay: Antimicrobial activity against Candida albicans at 1.25 ug/mL by agar diffusion method; assay type: functional; settings: read-out: IZ
Candida albicans [10] = assay: Antimicrobial activity against Candida albicans at 5 ug/mL by agar diffusion method; assay type: functional; settings: read-out: IZ
Aspergillus fumigatus [11] = assay: Antimicrobial activity against Aspergillus fumigatus at 5 ug/mL by agar diffusion method; assay type: functional; settings: read-out: IZ
Staphylococcus aureus [12] = assay: Antimicrobial activity against Staphylococcus aureus at 2.5 ug/mL by agar diffusion method; assay type: functional; settings: read-out: IZ
Aspergillus fumigatus [13] = assay: Antimicrobial activity against Aspergillus fumigatus at 1.25 ug/mL by agar diffusion method; assay type: functional; settings: read-out: IZ
Pseudomonas aeruginosa [14] = assay: Antimicrobial activity against Pseudomonas aeruginosa at 2.5 ug/mL by agar diffusion method; assay type: functional; settings: read-out: IZ
Staphylococcus aureus [15] = assay: Antimicrobial activity against Staphylococcus aureus at 1.25 ug/mL by agar diffusion method; assay type: functional; settings: read-out: IZ
[16] = test system: Syncephalastrum racemosum; assay: Antimicrobial activity against Syncephalastrum racemosum at 2.5 ug/mL by agar diffusion method; assay type: functional; settings: read-out: IZ
Staphylococcus aureus [17] = assay: Antimicrobial activity against Staphylococcus aureus at 5 ug/mL by agar diffusion method; assay type: functional; settings: read-out: IZ
Pseudomonas aeruginosa [18] = assay: Antimicrobial activity against Pseudomonas aeruginosa at 5 ug/mL by agar diffusion method; assay type: functional; settings: read-out: IZ
[19] = test system: Syncephalastrum racemosum; assay: Antimicrobial activity against Syncephalastrum racemosum at 5 ug/mL by agar diffusion method; assay type: functional; settings: read-out: IZ
[20] = test system: Radical scavenging activity; assay: Antioxidant activity assessed as DPPH free radical scavenging activity by measuring reduction in DPPH absorbance by ELISA relative to untreated control; assay type: functional; parameters: concentration or dose not given beside the values
Outline: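 Test compounds dissolved in DMSO, ascorbic acid standard in water, both serially diluted. 10 µl sample added to 90 µl of 100 µM DPPH in methanol and kept in the dark at 37 °C for 30 min. Absorbance read at 515 nm. Blank is DMSO plus DPPH. % reduction = (A_B − A_A)/A_B × 100. Run in triplicate.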

Penicillium italicum [21] = assay: Antimicrobial activity against Penicillium italicum at 2.5 ug/mL by agar diffusion method; assay type: functional; settings: read-out: IZ
Escherichia coli [22] = assay: Antimicrobial activity against Escherichia coli at 2.5 ug/mL by agar diffusion method; assay type: functional; settings: read-out: IZ
Bacillus subtilis [23] = assay: Antimicrobial activity against Bacillus subtilis at 5 ug/mL by agar diffusion method; assay type: functional; settings: read-out: IZ
Penicillium italicum [24] = assay: Antimicrobial activity against Penicillium italicum at 5 ug/mL by agar diffusion method; assay type: functional; settings: read-out: IZ
Escherichia coli [25] = assay: Antimicrobial activity against Escherichia coli at 1.25 ug/mL by agar diffusion method; assay type: functional; settings: read-out: IZ
Pseudomonas aeruginosa [26] = assay: Antimicrobial activity against Pseudomonas aeruginosa at 1.25 ug/mL by agar diffusion method; assay type: functional; settings: read-out: IZ
[27] = biological target: T1, DNA topoisomerase 1 (Homo sapiens) (UniProt P11387); assay: Inhibition of topoisomerase 1 relative to etoposide
T1 sequence (whole entry): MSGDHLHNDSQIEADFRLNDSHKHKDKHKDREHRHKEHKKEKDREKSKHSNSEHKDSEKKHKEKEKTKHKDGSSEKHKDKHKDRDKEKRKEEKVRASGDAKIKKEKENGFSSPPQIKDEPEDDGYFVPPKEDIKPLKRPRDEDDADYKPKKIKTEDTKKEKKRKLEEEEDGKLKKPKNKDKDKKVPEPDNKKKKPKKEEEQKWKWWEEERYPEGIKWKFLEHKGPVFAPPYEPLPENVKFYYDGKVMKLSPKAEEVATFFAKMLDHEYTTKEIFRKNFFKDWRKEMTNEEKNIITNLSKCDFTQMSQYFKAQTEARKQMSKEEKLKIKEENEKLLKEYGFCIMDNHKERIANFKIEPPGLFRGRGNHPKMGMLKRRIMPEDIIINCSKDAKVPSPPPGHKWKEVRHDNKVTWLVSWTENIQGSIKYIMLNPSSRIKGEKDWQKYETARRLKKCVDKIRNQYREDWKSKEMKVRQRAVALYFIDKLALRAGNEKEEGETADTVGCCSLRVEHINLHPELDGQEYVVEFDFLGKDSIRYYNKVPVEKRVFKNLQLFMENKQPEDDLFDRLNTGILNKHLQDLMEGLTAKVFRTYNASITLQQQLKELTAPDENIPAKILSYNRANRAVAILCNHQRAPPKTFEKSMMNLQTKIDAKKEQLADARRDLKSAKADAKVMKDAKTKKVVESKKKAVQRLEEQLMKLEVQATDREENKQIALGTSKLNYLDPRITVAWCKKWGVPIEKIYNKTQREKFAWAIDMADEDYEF

[28] = biological target: DNA topoisomerase 2-alpha (Mus musculus) (UniProt Q01320); assay: Inhibition of topoisomerase 2 from mouse P388 cells assessed as relaxation of pBR322 DNA by agarose gel electrophoresis relative to etoposide; assay type: cell-based
DNA topoisomerase 2-alpha (Mus musculus), sequence (Q01320 whole entry): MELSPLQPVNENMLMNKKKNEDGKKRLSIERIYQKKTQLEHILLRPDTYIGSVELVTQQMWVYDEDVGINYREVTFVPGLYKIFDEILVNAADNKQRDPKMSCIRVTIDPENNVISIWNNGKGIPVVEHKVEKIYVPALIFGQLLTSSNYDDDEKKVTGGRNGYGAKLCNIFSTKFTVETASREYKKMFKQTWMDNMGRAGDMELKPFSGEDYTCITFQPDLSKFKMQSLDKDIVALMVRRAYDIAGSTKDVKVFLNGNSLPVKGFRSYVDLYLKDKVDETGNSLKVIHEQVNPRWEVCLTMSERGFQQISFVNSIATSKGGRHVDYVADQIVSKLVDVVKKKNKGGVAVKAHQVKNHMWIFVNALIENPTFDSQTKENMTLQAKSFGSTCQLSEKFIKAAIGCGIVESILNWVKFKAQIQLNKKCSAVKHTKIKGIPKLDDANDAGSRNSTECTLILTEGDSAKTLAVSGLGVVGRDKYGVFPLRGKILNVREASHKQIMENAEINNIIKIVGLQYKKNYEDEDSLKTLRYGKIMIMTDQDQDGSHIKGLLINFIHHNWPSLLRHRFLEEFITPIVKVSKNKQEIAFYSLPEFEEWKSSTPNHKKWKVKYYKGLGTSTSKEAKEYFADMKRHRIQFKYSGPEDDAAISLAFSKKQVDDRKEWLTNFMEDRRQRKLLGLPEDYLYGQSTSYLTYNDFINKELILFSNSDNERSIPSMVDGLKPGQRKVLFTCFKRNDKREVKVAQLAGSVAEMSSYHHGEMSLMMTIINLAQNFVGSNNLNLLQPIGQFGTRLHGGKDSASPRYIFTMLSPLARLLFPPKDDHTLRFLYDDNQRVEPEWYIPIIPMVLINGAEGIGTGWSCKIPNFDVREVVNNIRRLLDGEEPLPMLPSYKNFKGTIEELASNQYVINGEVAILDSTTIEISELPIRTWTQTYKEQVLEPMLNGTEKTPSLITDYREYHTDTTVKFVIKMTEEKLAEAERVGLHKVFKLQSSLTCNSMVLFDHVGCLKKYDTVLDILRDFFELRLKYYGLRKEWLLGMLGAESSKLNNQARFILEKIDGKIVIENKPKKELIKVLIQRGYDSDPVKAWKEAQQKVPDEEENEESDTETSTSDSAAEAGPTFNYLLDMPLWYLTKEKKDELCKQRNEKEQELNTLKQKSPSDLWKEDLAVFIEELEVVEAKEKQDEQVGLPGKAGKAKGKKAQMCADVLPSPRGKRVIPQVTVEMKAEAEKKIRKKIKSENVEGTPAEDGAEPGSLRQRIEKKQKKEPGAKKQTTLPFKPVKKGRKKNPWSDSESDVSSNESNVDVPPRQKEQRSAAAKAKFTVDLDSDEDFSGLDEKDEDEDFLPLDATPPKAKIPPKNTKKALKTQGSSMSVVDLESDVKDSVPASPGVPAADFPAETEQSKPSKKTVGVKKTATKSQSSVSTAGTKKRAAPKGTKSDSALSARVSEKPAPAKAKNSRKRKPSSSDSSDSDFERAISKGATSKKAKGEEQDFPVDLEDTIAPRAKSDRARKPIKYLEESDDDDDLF
Outline: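 Topoisomerase II purified from P388 cells. One unit relaxes 0.125 µg supercoiled pBR322 DNA, incubated with or without inhibitor at 30 °C for 1 h in 50 mM Tris-HCl pH 8.0, 100 mM KCl, 10 mM MgCl2, 0.5 mM DTT, 1 mM ATP and 30 µg/ml BSA. Products run on 0.7% agarose in TBE, stained with ethidium bromide and imaged under UV.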

| IC50 [2] [µM] | MIC (Measles morbillivirus) [µg/mL] | MIC (Hepatitis C virus) [µg/mL] | Compound | Activity (MC-38) | zone of inhibition at 2.5 µg/mL (Aspergillus fumigatus [1]) [mm] | zone of inhibition at 1.25 µg/mL [3] [mm] | zone of inhibition at 2.5 µg/mL (Bacillus subtilis [4]) [mm] | zone of inhibition at 5 µg/mL (Escherichia coli [5]) [mm] | zone of inhibition at 1.25 µg/mL (Bacillus subtilis [6]) [mm] | zone of inhibition at 2.5 µg/mL (Candida albicans [7]) [mm] | zone of inhibition at 1.25 µg/mL (Penicillium italicum [8]) [mm] | zone of inhibition at 1.25 µg/mL (Candida albicans [9]) [mm] | zone of inhibition at 5 µg/mL (Candida albicans [10]) [mm] | zone of inhibition at 5 µg/mL (Aspergillus fumigatus [11]) [mm] | zone of inhibition at 2.5 µg/mL (Staphylococcus aureus [12]) [mm] | zone of inhibition at 1.25 µg/mL (Aspergillus fumigatus [13]) [mm] | zone of inhibition at 2.5 µg/mL (Pseudomonas aeruginosa [14]) [mm] | zone of inhibition at 1.25 µg/mL (Staphylococcus aureus [15]) [mm] | zone of inhibition at 2.5 µg/mL [16] [mm] | zone of inhibition at 5 µg/mL (Staphylococcus aureus [17]) [mm] | further results |
| --- | --- | --- | --- | --- | --- | --- | --- | --- | --- | --- | --- | --- | --- | --- | --- | --- | --- | --- | --- | --- | --- |
| 54.1 | 6 (≈ 20.1 µM) | 1 (≈ 3.35 µM) | O=C1/C(=N/Nc2cccc(Cl)c2)CCCc2ccccc21 | Active | 8 | 6 | 10 | 9 | 7 | 11 | 0 | 7 | 15 | 14 | 9 | 6 | 0 | 5 | 9 | 12 | zone of inhibition at 5 µg/mL (Pseudomonas aeruginosa [18]): 0 mm; zone of inhibition at 5 µg/mL [19]: 16 mm; Activity [20]: 84.1%; zone of inhibition at 2.5 µg/mL (Penicillium italicum [21]): 0 mm; zone of inhibition at 2.5 µg/mL (Escherichia coli [22]): 0 mm; zone of inhibition at 5 µg/mL (Bacillus subtilis [23]): 17 mm; zone of inhibition at 5 µg/mL (Penicillium italicum [24]): 0 mm; zone of inhibition at 1.25 µg/mL (Escherichia coli [25]): 0 mm; zone of inhibition at 1.25 µg/mL (Pseudomonas aeruginosa [26]): 0 mm; Ratio [27]: 4.9; Ratio [28]: 5 |
| 5.13 | 6.08 (≈ 19.7 µM) | 1.03 (≈ 3.34 µM) | O=C1/C(=N/Nc2ccc([N+](=O)[O-])cc2)CCCc2ccccc21 | Active | 8 | 4 | 8 | 8 | 3 | 6 | 0 | 0 | 12 | 18 | 3 | 5 | 0 | 0 | 9 | 9 | zone of inhibition at 5 µg/mL (Pseudomonas aeruginosa [18]): 0 mm; zone of inhibition at 5 µg/mL [19]: 16 mm; Activity [20]: 82%; zone of inhibition at 2.5 µg/mL (Penicillium italicum [21]): 0 mm; zone of inhibition at 2.5 µg/mL (Escherichia coli [22]): 0 mm; zone of inhibition at 5 µg/mL (Bacillus subtilis [23]): 14 mm; zone of inhibition at 5 µg/mL (Penicillium italicum [24]): 0 mm; zone of inhibition at 1.25 µg/mL (Escherichia coli [25]): 0 mm; zone of inhibition at 1.25 µg/mL (Pseudomonas aeruginosa [26]): 0 mm; Ratio [27]: 4.4; Ratio [28]: 4.6 |
